Experimental data reported in paper PMC10187672 (RNA, 2023).
Several values for one entry are separate records, joined by “and”; a condition that tells them apart may be missing. Equal values may be shown once.

Experiments:
[1] = system: TCR-β minigene mRNA (NMD) in HeLa cells; experiment: NMD assay, RT-qPCR of TCR-β minigene mRNA in PTC− and PTC+ HeLa cells; type: cell-based; details: for TCR-β mRNA levels in PTC+ cells / TCR-β mRNA levels in PTC− cells: normalized to β-actin; for TCR-β mRNA levels in PTC− cells: PTC− HeLa cells
Procedure, shortened: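 HeLa cells carrying a TCR-β minigene with or without a PTC were seeded at 100,000/well and exposed to compound across a concentration series for 1 h or 5 h. Total RNA was TRIzol-extracted, and 500 ng was reverse-transcribed with oligo(dT) primer. EvaGreen qPCR followed, with TCR-β normalized to β-actin. n = 3 ± SD.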

[2] = system: 4A1^F163L/4A2^− eHAP1 cells; experiment: RT-qPCR of FF-4.04 and FF-4.06 reporter mRNA; type: cell-based; details: 5 h exposure, normalized to GAPDH, relative to DMSO
Procedure, shortened: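 Cells were nucleofected with the PTC-containing or control FLuc-β-globin reporter and selected as a pool in G418 (1.6 mg/mL). They were seeded at 250,000/well and exposed to compound for 5 h. After TRIzol extraction and oligo(dT) cDNA synthesis, EvaGreen qPCR used β-globin (HBB) primers. Values were normalized to GAPDH and expressed relative to DMSO.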

[3] = system: SC35 mRNA in 4A1^F163L/4A2^− eHAP1 cells; experiment: RT-qPCR of endogenous SC35 and HPRT mRNA; type: cell-based; details: 5 h exposure, normalized to β-actin
Procedure, shortened: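 Cells were seeded at 250,000/well and given a concentration series of compound for 5 h. Total RNA was TRIzol-extracted, and 500 ng was reverse-transcribed with oligo(dT) primer. EvaGreen qPCR measured SC35 and HPRT, normalized to β-actin and expressed as fold change versus DMSO.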

[4] = system: Krebs-2 translation extracts; experiment: In vitro translation of FF/HCV/Ren bicistronic reporter mRNAs; type: biochemical; details: Krebs-2 extracts, 1 h at 30°C
Procedure, shortened: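 Reporter mRNAs were used at 10 ng/µL final. FLuc and RLuc activities were read by luminometry, and RLU were normalized to DMSO vehicle controls.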

eIF4A3 [5] = biological target: T1, eIF4A3 (Homo sapiens, UniProt P38919); experiment: Fluorescence polarization; type: binding; details: 10 µM compound, 1 mM AMPPNP
T1 sequence (P38919 whole entry, species assumed): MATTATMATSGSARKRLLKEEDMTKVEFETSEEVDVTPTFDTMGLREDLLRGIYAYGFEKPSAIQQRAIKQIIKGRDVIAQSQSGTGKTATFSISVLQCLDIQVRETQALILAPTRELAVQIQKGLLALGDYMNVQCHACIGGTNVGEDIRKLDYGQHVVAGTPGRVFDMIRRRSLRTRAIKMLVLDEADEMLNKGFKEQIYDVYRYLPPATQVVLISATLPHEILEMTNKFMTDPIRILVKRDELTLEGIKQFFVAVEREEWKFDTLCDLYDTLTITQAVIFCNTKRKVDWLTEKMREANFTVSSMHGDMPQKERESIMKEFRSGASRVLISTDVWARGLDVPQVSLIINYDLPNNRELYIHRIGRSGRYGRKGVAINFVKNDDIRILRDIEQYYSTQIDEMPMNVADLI

eIF4A1 [6] = biological target: T2, eIF4A1 (Homo sapiens, UniProt P60842); experiment: FP dissociation of preformed protein•ATP•RNA•compound complexes; type: binding; details: 10 µM compound, 1 mM ATP, 1000-fold molar excess unlabeled poly r(AG)8 RNA
T2 sequence (P60842 whole entry, species assumed): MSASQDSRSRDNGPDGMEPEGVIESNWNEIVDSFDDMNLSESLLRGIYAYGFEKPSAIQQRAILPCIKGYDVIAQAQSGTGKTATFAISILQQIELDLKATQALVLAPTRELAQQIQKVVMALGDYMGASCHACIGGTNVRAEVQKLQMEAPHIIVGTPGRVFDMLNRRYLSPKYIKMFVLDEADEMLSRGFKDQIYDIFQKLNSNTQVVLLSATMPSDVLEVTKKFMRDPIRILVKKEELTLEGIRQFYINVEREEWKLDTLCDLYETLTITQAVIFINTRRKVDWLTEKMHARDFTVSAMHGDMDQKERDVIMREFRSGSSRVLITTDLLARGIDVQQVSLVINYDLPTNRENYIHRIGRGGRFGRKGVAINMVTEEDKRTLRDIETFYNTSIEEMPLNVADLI
Procedure, shortened: (§1)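 Recombinant His6-tagged human protein was expressed in E. coli BL21(DE3) and Ni-NTA purified. Complexes were preformed for 30 min at RT in the dark in FP buffer (HEPES-NaOH pH 8, 0.1% DMSO) with 1.5 µM protein, 10 nM FAM-poly r(AG)8 and 1 mM ATP. DMSO reactions used 25 µM protein. After adding 10 µM unlabeled RNA, FP was read every 10 sec. Half-life came from a one-phase exponential decay fit (Y0 = 1, plateau = 0).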

eIF4A3 [7] = biological target: T1, eIF4A3; experiment: as above; type: binding; details: 10 µM compound, 1 mM ATP, 1000-fold molar excess unlabeled poly r(AG)8 RNA
Procedure, shortened: as §1

[8] = system: HeLa cells harboring a (TCR)-β minigene; experiment: [35S]-Methionine labeling of de novo protein synthesis; type: cell-based; details: 1 h exposure, labeling last 15 min
Procedure, shortened: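 PTC+ minigene HeLa cells were seeded at 50,000/well and treated with compound for 1 h the next day, with [35S]-Met/Cys added for the final 15 min. Cells were washed and lysed in RIPA buffer, and lysates were spotted on paper and TCA-precipitated. Radioactivity was measured by scintillation counting and normalized to total protein. n = 3 ± SD.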

[9] = system: 4A1^F163L/4A2^− eHAP1 cells; experiment: Luciferase NMD reporter assay; type: cell-based; details: 6 h exposure
Procedure, shortened: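 Cells were transfected at 75% confluency with an FLuc-β-globin plasmid (PTC-containing or control, with or without an upstream HCV IRES) plus an HCV-IRES RLuc plasmid. The next day they were reseeded and left to recover for 24 h, then given compound for 6 h. Cells were lysed and both luciferases read by luminometry. n = 3 ± SD.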

eIF4A1 [10] = biological target: T2, eIF4A1; experiment: Fluorescence polarization; type: binding; details: 10 µM compound, 1 mM AMPPNP

SMILES | TCR-β mRNA levels in PTC+ cells ([1]; PTC+ HeLa cells, 5 h exposure) | TCR-β mRNA levels in PTC− cells ([1]; 5 h exposure) | FF-4.06 (NMD reporter) mRNA levels [2] | HPRT mRNA levels [3] | SC35 mRNA levels relative to DMSO controls [3] | Translational response of all three reporters (AG, UC, NMD 5′ leaders) [4] | Clamping of eIF4A3 to poly r(AG)8 RNA (ΔmP relative to DMSO) (eIF4A3 [5]) | Fitted half-life T(1/2) of eIF4A1•ATP•RNA•compound complex (eIF4A1 [6]) | Fitted half-life T(1/2) of eIF4A3•ATP•RNA•compound complex (eIF4A3 [7]) | Effect on TCR-β minigene mRNA levels ([1]; PTC+ HeLa cells, 1 µM compound for 1 h) | 35S-Met incorporation into proteins (translation) [8] | Luc expression from FF-4.04 or FF-4.06 reporters ([9]; 300 nM, both reporters) | RLuc expression from internal HCV/Ren control [9] | Expression of HCV/FF-4.04 and HCV/FF-4.06 reporters ([9]; titration range tested) | Translational response of reporter mRNA with polypurine ([AG]10) 5′ leader [4] | Clamping of eIF4A1 to poly r(AG)8 RNA (ΔmP relative to DMSO) (eIF4A1 [10]) | Increase of PTC+ mRNA levels ([1]; PTC+ HeLa cells, 1 h exposure, highest concentration tested (200 nM)) | Increase of PTC+ mRNA levels ([1]; PTC+ HeLa cells, 5 h exposure) [fold]
C[C@@H]1C[C@@H]([C@H](O)CC2CC(=O)NC(=O)C2)C(=O)[C@@H](C)C1 [CHX, cycloheximide] | significantly increased | no impact | increased | not increased | significant increase | equally responsive |  |  |  |  |  |  |  |  |  |  |  | 
CONC(=O)[C@H]1[C@@H](O)[C@@]2(O)c3c(OC)cc(OC)cc3O[C@@]2(c2ccc(OC)cc2)[C@@H]1c1ccccc1 [CR-1-31B] | substantial stabilization |  | increased only in the presence of CHX | not increased | did not significantly change |  | able to induce clamping | 0.833 ± 0.005 h | 0.4 ± 0.0067 h | no significant effect | translation was blocked | approximately twofold | No change | neither reporter showed a change in expression | conferred CR-1-31B responsiveness |  |  | 
CC(/C=C/C(C)=C/[C@@H]1Cc2nc(cs2)[C@@H](C)C[C@@H](N)CC(=O)O[C@@H](C)C/C(C)=C/C=C\C(=O)O1)=C\CN(C)C [PatA, pateamine A] | Stabilization of TCR-β mRNA | but not PTC− cells |  | not increased | significant increase | equally inhibited all reporters | clamping was observed | 1.83 h and 1.83 ± 0.0233 h | 3.05 h and 3.05 ± 0.02 h |  | translation was blocked |  |  |  |  | clamping was observed | approximately threefold | 10
COc1ccc([C@@]23Oc4cc(OC)cc(OC)c4[C@]2(O)[C@H](O)[C@H](C(=O)N(C)C)[C@H]3c2ccccc2)cc1 [RocA] |  |  |  |  |  |  | able to induce clamping |  |  |  |  |  |  |  |  |  |  | 
COC(=O)[C@H]1[C@@H](O)[C@@]2(O)c3c(OC)cc(O[C@@H]4O[C@@H]([C@H](O)CO)CO[C@H]4OC)cc3O[C@@]2(c2ccc(OC)cc2)[C@@H]1c1ccccc1 [silvestrol] |  |  |  |  |  |  | able to induce clamping |  |  |  |  |  |  |  |  |  |  | 
